Assay results: ChEMBL document CHEMBL2177049, “Novel cytidine-based orotidine-5'-monophosphate decarboxylase inhibitors with an unusual twist” (J Med Chem, 2012)
Converted amounts (≈) assume the structure as drawn.

Key:
[1] = molecular target: T1, Orotidine phosphate decarboxylase (Plasmodium falciparum, UniProt Q8T6J6); test: Inhibition of Plasmodium falciparum ODCase by isothermal titration calorimetry
T1 sequence (Q8T6J6 whole entry): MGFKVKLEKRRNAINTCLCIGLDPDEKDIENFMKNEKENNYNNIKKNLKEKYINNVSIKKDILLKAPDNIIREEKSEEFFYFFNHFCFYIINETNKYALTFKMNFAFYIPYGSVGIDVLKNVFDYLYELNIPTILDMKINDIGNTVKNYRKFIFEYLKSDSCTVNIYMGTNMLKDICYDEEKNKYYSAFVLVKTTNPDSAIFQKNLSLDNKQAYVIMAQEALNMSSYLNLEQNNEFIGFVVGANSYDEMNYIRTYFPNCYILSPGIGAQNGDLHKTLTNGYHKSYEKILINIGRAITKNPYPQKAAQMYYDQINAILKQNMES
Procedure, shortened: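 Recombinant P. falciparum enzyme, preincubated overnight at room temperature in 50 mM Tris, 40 mM NaCl, 20 mM DTT. ITC at 37 °C in 50 mM Tris, 20 mM DTT, pH 7.5, with 60 nM enzyme and 12 μM substrate. Substrate injection into enzyme–inhibitor mix started the reaction. Triplicate runs; competitive Ki derived from rate versus [S] and double-reciprocal plots.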

[2] = molecular target: Orotidine 5'-phosphate decarboxylase (Methanobacterium thermoautotrophicum, UniProt O26232); test: Inhibition of Methanobacterium thermoautotrophicum ODCase by isothermal titration calorimetry; set-up: species or system Methanothermobacter thermautotrophicus
Procedure, shortened: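 Recombinant M. thermoautotrophicum enzyme, preincubated overnight at room temperature in 50 mM Tris, 40 mM NaCl, 20 mM DTT. Activity read by ITC at 55 °C in 50 mM Tris, 20 mM DTT, pH 7.5, with 20 nM enzyme and 40 μM substrate; inhibitor 0–100 μM. Substrate injection into enzyme–inhibitor mix started the reaction. Triplicates; competitive Ki from rate versus [S] and double-reciprocal plots.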

[3] = molecular target: T2, Uridine 5'-monophosphate synthase (Homo sapiens, UniProt P11172); test: Inhibition of human ODCase by isothermal titration calorimetry
T2 sequence (P11172 whole entry): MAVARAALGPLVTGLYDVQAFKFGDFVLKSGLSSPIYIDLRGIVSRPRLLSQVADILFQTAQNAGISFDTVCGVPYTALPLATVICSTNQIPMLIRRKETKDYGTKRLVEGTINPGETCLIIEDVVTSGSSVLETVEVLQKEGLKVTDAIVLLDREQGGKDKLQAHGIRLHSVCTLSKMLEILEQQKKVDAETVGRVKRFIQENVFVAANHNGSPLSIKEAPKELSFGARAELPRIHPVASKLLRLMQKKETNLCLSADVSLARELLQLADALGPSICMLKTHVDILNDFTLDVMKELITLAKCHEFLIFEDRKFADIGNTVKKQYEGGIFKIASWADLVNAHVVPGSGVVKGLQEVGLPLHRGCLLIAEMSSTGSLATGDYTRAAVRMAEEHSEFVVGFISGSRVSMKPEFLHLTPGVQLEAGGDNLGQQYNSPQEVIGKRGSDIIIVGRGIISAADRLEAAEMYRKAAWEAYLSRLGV
Procedure, shortened: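 Recombinant human enzyme, preincubated overnight at room temperature in 50 mM Tris, 40 mM NaCl, 20 mM DTT. Substrate injection into enzyme–inhibitor mix started the reaction. Triplicates; competitive Ki from rate versus [S] and double-reciprocal analysis.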

Plasmodium falciparum = test: Antimalarial activity against Plasmodium falciparum incubated for 48 hrs by fluorescence-based SYBR-green assay; assay type: functional, organism-based
Procedure, shortened: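 P. falciparum ItG line grown in human O erythrocytes in RPMI 1640 with 10% human serum and 50 μM hypoxanthine. Compound stock was 10 mg/mL in RPMI, filter-sterilized, then serially diluted up to 500 μg/mL with constant parasite numbers. Plates were held 48 h under 3% CO2/2% O2/95% N2 and read by SYBR Green/Triton X-100 fluorescence. Quadruplicates; IC50 by nonlinear regression of dose–response.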

Orotidine 5'-phosphate decarboxylase, sequence (O26232 whole entry): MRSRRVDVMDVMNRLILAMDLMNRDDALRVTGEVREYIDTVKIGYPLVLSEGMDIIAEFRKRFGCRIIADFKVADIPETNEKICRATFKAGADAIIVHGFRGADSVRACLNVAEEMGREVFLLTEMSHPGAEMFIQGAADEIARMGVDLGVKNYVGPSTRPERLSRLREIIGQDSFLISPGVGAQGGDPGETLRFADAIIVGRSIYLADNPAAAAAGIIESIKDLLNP

Ki [1]	Ki [2]	Ki [3]	IC50 (Plasmodium falciparum)	SMILES
22.1 µM	11.1 µM			Nc1ccn([C@@H]2O[C@H](COP(=O)(O)O)[C@@H](O)[C@H]2O)c(=O)[n+]1[O-]
			411 µg/mL (≈ 1590 µM)	Nc1ccn([C@@H]2O[C@H](CO)[C@@H](O)[C@H]2O)c(=O)[n+]1[O-]
> 10000 µM	1200 µM	1400 µM		Nc1ccn([C@@H]2O[C@H](COP(=O)(O)O)[C@@H](O)[C@H]2O)c(=O)n1

Further lines, the molecule ahead of its results:

SMILES	Ki [1]	Ki [2]	Ki [3]	IC50 (Plasmodium falciparum)
O=c1ccn([C@@H]2O[C@H](COP(=O)(O)O)[C@@H](O)[C@H]2O)c(=O)[nH]1	210 µM	330 µM	220 µM	
O=c1nc(NO)ccn1[C@@H]1O[C@H](COP(=O)(O)O)[C@@H](O)[C@H]1O	> 1000 µM			
O=c1nc(NO)ccn1[C@@H]1O[C@H](CO)[C@@H](O)[C@H]1O [N-HYDROXYCYTIDINE]				610 µg/mL (≈ 2350 µM)
